The source of these data is ChEMBL document CHEMBL1926632, “Cytotoxic triterpenoid saponins from Lysimachia clethroides” (J Nat Prod, 2011).

Common to all, as to format: functional, cell-based
One assay relates to HepG2. In words: Cytotoxicity against human HepG2 cells by MTT assay. Summed up:
(§1)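 MTT read-out following a previously published method. Cell origins: HT-29 colon cancer, HePG2 hepatoma, BGC-823 gastric cancer, A549 lung epithelial, A375 amelanotic melanoma, all human. Paclitaxel served as positive control in the same panel.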
(Tetrazolium assays rely on reduction of a dye to a coloured formazan, in cell work by metabolically active cells.)

A further assay deals with A549. In words: Cytotoxicity against human A549 cells by MTT assay. Summed up:
as §1

A further assay concerns HT-29. Description: Cytotoxicity against human HT-29 cells by MTT assay. An outline of the steps:
as §1

In a further assay the test system is A-375. In words: Cytotoxicity against human A375 cells by MTT assay. Summed up: as §1
Another assay relates to BGC-823. In words: Cytotoxicity against human BGC823 cells by MTT assay. Summed up: as §1

Consider `C[C@@H]1O[C@@H](O[C@H]2[C@H](O[C@H]3CO[C@@H](O[C@H]4CC[C@]5(C)[C@H]6CC[C@]78OC[C@@]9(CCC(C)(C)C[C@H]97)[C@H](O)C[C@@]8(C)[C@]6(C)CC[C@H]5C4(C)C)[C@H](O[C@@H]4O[C@H](CO)[C@@H](O)[C@H](O)[C@H]4O)[C@H]3O)O[C@H](CO)[C@@H](O)[C@@H]2O)[C@H](O)[C@H](O)[C@H]1O`, for which the IC50 (as a rule, the concentration at which inhibition is half-maximal) with HepG2 came out at 990 nM; with A549 it was 1950 nM; in the assay on HT-29 it was 1960 nM; in the assay on A-375, 2130 nM; in the assay on BGC-823, 2070 nM.

On to `CC1(C)[C@@H](O[C@@H]2OC[C@H](O[C@@H]3O[C@H](CO)[C@@H](O)[C@H](O)[C@H]3O)[C@H](O)[C@H]2O[C@@H]2O[C@H](CO)[C@@H](O)[C@H](O)[C@H]2O)CC[C@]2(C)[C@H]3CC[C@]45OC[C@@]6(CC[C@](C)(CO)C[C@H]64)[C@H](O)C[C@@]5(C)[C@]3(C)CC[C@@H]12` [ARDISIANOSIDE E], for which the IC50 in the assay with HepG2 came to 750 nM; with A549 it was 2470 nM; in the assay with HT-29, 1810 nM; in the assay with A-375, 1710 nM; in the assay with BGC-823, 1140 nM.

As for `C[C@@H]1O[C@@H](O[C@H]2[C@H](O[C@H]3CO[C@@H](O[C@H]4CC[C@]5(C)[C@H]6CC[C@]78OC[C@@]9(CCC(C)(C)C[C@H]97)C(=O)C[C@@]8(C)[C@]6(C)CC[C@H]5C4(C)C)[C@H](O[C@@H]4O[C@H](CO)[C@@H](O)[C@H](O)[C@H]4O)[C@H]3O)O[C@H](CO)[C@@H](O)[C@@H]2O)[C@H](O)[C@H](O)[C@H]1O` [CLETHROIDOSIDE C], the IC50 in the assay on HepG2 came out at 1480 nM; in the assay on A549, 2620 nM; in the assay with HT-29, 1990 nM; in the assay with A-375 it was 1140 nM; in the assay on BGC-823, 1930 nM.

For the compound `CC1(C)CC[C@]23CO[C@@]4(CC[C@@H]5[C@@]6(C)CC[C@H](O[C@@H]7OC[C@H](O[C@@H]8O[C@H](CO)[C@@H](O)[C@H](O)[C@H]8O[C@@H]8OC[C@@H](O)[C@H](O)[C@H]8O)[C@H](O)[C@H]7O[C@@H]7O[C@H](CO)[C@@H](O)[C@H](O)[C@H]7O)C(C)(C)[C@@H]6CC[C@@]5(C)[C@]4(C)CC2=O)[C@@H]3C1` [CLETHROIDOSIDE D], the IC50 turned out to be 1730 nM in the assay with HepG2; 2360 nM with A549; 1980 nM with HT-29; 1910 nM with A-375; 1360 nM with BGC-823.

Turning to `CC(=O)OC[C@H]1O[C@@H](O[C@H]2[C@H](O[C@H]3CC[C@]4(C)[C@H]5CC[C@]67OC[C@@]8(CCC(C)(C)C[C@H]86)[C@H](O)C[C@@]7(C)[C@]5(C)CC[C@H]4C3(C)C)OC[C@H](O[C@@H]3O[C@H](CO)[C@@H](O)[C@H](O)[C@H]3O[C@@H]3O[C@@H](C)[C@H](O)[C@@H](O)[C@H]3O)[C@@H]2O)[C@H](O)[C@@H](O)[C@@H]1O` [CLETHROIDOSIDE E], the IC50 in the assay on HepG2 is 6260 nM; with A549, over 10000 nM; in the assay on HT-29 it was 1400 nM; in the assay with A-375 it was over 10000 nM; with BGC-823 it was 8050 nM.

As for `CC(=O)O[C@H]1[C@H](OC(C)=O)[C@]23CO[C@@]4(CC[C@@H]5[C@@]6(C)CC[C@H](O[C@@H]7OC[C@H](O[C@@H]8O[C@H](CO)[C@@H](O)[C@H](O)[C@H]8O[C@@H]8OC[C@@H](O)[C@H](O)[C@H]8O)[C@H](O)[C@H]7O[C@@H]7O[C@H](CO)[C@@H](O)[C@H](O)[C@H]7O)C(C)(C)[C@@H]6CC[C@@]5(C)[C@]4(C)C[C@H]2O)[C@@H]3CC1(C)C` [CLETHROIDOSIDE F], the IC50 in the assay with HepG2 is 1260 nM; in the assay with A549, 2280 nM; with HT-29 it was 2040 nM; with A-375, 2190 nM; in the assay on BGC-823 it was 1950 nM.

Regarding `CC1(C)CC[C@]23CO[C@@]4(CC[C@@H]5[C@@]6(C)CC[C@H](O[C@@H]7OC[C@H](O[C@@H]8O[C@H](CO)[C@@H](O)[C@H](O)[C@H]8O[C@@H]8OC[C@@H](O)[C@H](O)[C@H]8O)[C@H](O)[C@H]7O[C@@H]7O[C@H](CO)[C@@H](O)[C@H](O)[C@H]7O)C(C)(C)[C@@H]6CC[C@@]5(C)[C@]4(C)C[C@H]2O)[C@@H]3C1` [LYSIKOKIANOSIDE 1], the IC50 is 1000 nM in the assay on HepG2; 1910 nM in the assay on A549; 1960 nM in the assay on HT-29; 1940 nM with A-375; 1750 nM in the assay on BGC-823.

With `CC(=O)O[C@H]1C(=O)[C@@]2(C)[C@H]([C@H](OC(=O)c3ccccc3)[C@]3(O)C[C@H](OC(=O)[C@H](O)[C@@H](NC(=O)c4ccccc4)c4ccccc4)C(C)=C1C3(C)C)[C@]1(OC(C)=O)CO[C@@H]1C[C@@H]2O` [PACLITAXEL], the IC50 in the assay on HepG2 is 4.4 nM; in the assay on A549, 44.9 nM; in the assay with HT-29, 3.94 nM; in the assay with A-375, 4.9 nM.
